Among the data in ChEMBL document CHEMBL1136949, “Regioselective synthesis and biological evaluation of bis(indolyl)methane derivatized 1,4-disubstituted 1,2,3-bistriazoles as anti-infective agents” (2009) are zone of inhibition and Activity values, retold here.

Calls of active or inactive are those of the source. No cut-off for these calls is given here.

The test system of one assay is Staphylococcus aureus. As to the kind of experiment: Antibacterial activity against Staphylococcus aureus ATCC 25923 at 100 ug/mL after 24 hrs by disk diffusion method. The format is functional. The settings on record: ATCC 25923, 24 h, read-out: DIZ. In outline: (§1)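 Paper-disc diffusion on Mueller Hinton agar, pH 7.4 ± 0.2 at 25 °C. Whatman No. 2 discs (5 mm) were heat-sterilized at 160 °C for 30 min, loaded with DMSO test solution at 100 µg/10 µL and dried, then laid on the agar. Plates were held 1 h in the refrigerator for diffusion, then incubated 24 h at 37 °C. Inhibition zone diameter was read in mm. DMSO served as solvent control; ciprofloxacin disc as reference.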
(Agar diffusion results depend on both activity and mobility in agar.)

For a further assay, the system named is Candida albicans. As to the kind of experiment: Antifungal activity against Candida albicans ATCC 10231 at 100 ug/mL after 24 hrs by disk diffusion method. The format is functional. The note with it: ATCC 10231, 24 h, read-out: DIZ. Put shortly:
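Disc diffusion as for the antibacterial test, on agar medium of glucose, peptone and Sabouraud dextrose agar in distilled water, pH 5.5 ± 0.2 at 25 °C. Sterilized 5 mm paper discs were loaded with DMSO test solution at 100 µg/10 µL and dried. Plates were held 1 h refrigerated, then incubated 24 h at 37 °C. Zone of inhibition was measured in mm.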

The next assay relates to Escherichia coli. Put plainly: Antibacterial activity against Escherichia coli ATCC 25922 at 100 ug/mL after 24 hrs by disk diffusion method. In kind it is functional, organism-based. Put shortly: as §1

Take `COc1ccc(Cn2cc(Cn3cc(C(c4ccc(OC)cc4)c4cn(Cc5cn(Cc6ccc(OC)cc6)nn5)c5ccccc45)c4ccccc43)nn2)cc1`: the zone of inhibition at 100 µg/mL in the assay on Staphylococcus aureus came out at 18 mm; in the assay on Candida albicans, 16 mm. The result in the assay with Escherichia coli was inactive.
For `COc1ccc(C(c2cn(Cc3cn(Cc4ccc(Cl)cc4)nn3)c3ccccc23)c2cn(Cc3cn(Cc4ccc(Cl)cc4)nn3)c3ccccc23)cc1` the same measures were 16 mm, 21 mm and “inactive”.
For `CC(=O)N1CCN(c2ccc(OCC3COC(Cn4ccnc4)(c4ccc(Cl)cc4Cl)O3)cc2)CC1` (configuration not stated) [KETOCONAZOLE], the zone of inhibition at 100 µg/mL with Candida albicans was 24 mm.
As to `Brc1ccc2c(c1)c(C(c1ccccc1)c1cn(Cc3cn(Cc4ccccc4)nn3)c3ccc(Br)cc13)cn2Cc1cn(Cc2ccccc2)nn1`, the zone of inhibition at 100 µg/mL in the assay with Staphylococcus aureus was 16 mm; with Candida albicans, 21 mm. Further, the result in the assay with Escherichia coli was inactive.
In the same order, the values of `c1ccc(Cn2cc(Cn3cc(C(c4ccccc4)c4cn(Cc5cn(Cc6ccccc6)nn5)c5ccccc45)c4ccccc43)nn2)cc1` are 20 mm, 16 mm and “inactive”.
In the same order, the values of `Clc1ccc(Cn2cc(Cn3cc(C(c4ccccc4)c4cn(Cc5cn(Cc6ccc(Cl)cc6)nn5)c5ccc(Br)cc45)c4cc(Br)ccc43)nn2)cc1` are 16 mm, 21 mm and “inactive”.
In the same order, the values of `COc1ccc(C(c2cn(Cc3cn(Cc4ccccc4)nn3)c3ccc(Br)cc23)c2cn(Cc3cn(Cc4ccccc4)nn3)c3ccc(Br)cc23)cc1` are 20 mm, 16 mm and “inactive”.
In the case of `Cc1c(C(c2ccccc2)c2c(C)n(Cc3cn(Cc4ccccc4)nn3)c3ccccc23)c2ccccc2n1Cc1cn(Cc2ccccc2)nn1`, the zone of inhibition at 100 µg/mL in the assay with Staphylococcus aureus is 20 mm; in the assay on Candida albicans, 16 mm. Further, the result in the assay with Escherichia coli was inactive.
In the same order, the values of `Cc1c(C(c2ccccc2)c2c(C)n(Cc3cn(Cc4ccc(Cl)cc4)nn3)c3ccccc23)c2ccccc2n1Cc1cn(Cc2ccc(Cl)cc2)nn1` are 17 mm, 19 mm and “inactive”.
For `COc1ccc(C(c2cn(Cc3cn(Cc4ccccc4)nn3)c3ccccc23)c2cn(Cc3cn(Cc4ccccc4)nn3)c3ccccc23)cc1`, the zone of inhibition at 100 µg/mL was 19 mm in the assay on Staphylococcus aureus and 17 mm in the assay with Candida albicans. In the assay with Escherichia coli, the outcome was inactive.
Take `O=C(O)c1cn(C2CC2)c2cc(N3CCNCC3)c(F)cc2c1=O` [CIPROFLOXACIN]: the zone of inhibition at 100 µg/mL with Staphylococcus aureus is 22 mm.
In the case of `COc1ccc(C(c2c(C)n(Cc3cn(Cc4ccc(Cl)cc4)nn3)c3ccccc23)c2c(C)n(Cc3cn(Cc4ccc(Cl)cc4)nn3)c3ccccc23)cc1`, the figures for the zone of inhibition at 100 µg/mL in the assay on Staphylococcus aureus and in the assay on Candida albicans were 16 mm and 20 mm, respectively. Moreover, the result in the assay with Escherichia coli was inactive.
In the same order, the values of `COc1ccc(Cn2cc(Cn3cc(C(c4ccccc4)c4cn(Cc5cn(Cc6ccc(OC)cc6)nn5)c5ccccc45)c4ccccc43)nn2)cc1` are 18 mm, 16 mm and “inactive”.
As to `Cc1c(C(c2ccc(Cl)cc2)c2c(C)n(Cc3cn(Cc4ccc(Cl)cc4)nn3)c3ccccc23)c2ccccc2n1Cc1cn(Cc2ccc(Cl)cc2)nn1`, the zone of inhibition at 100 µg/mL with Staphylococcus aureus came out at 19 mm; in the assay with Candida albicans, 18 mm. Moreover, in the assay with Escherichia coli, the outcome was inactive.
In the same order, the values of `Clc1ccc(Cn2cc(Cn3cc(C(c4ccc(Cl)cc4)c4cn(Cc5cn(Cc6ccc(Cl)cc6)nn5)c5ccccc45)c4ccccc43)nn2)cc1` are 20 mm, 16 mm and “inactive”.
In the same order, the values of `Clc1ccc(Cn2cc(Cn3cc(C(c4ccccc4)c4cn(Cc5cn(Cc6ccc(Cl)cc6)nn5)c5ccccc45)c4ccccc43)nn2)cc1` are 17 mm, 20 mm and “inactive”.
In the same order, the values of `Cc1c(C(c2ccc(Cl)cc2)c2c(C)n(Cc3cn(Cc4ccccc4)nn3)c3ccccc23)c2ccccc2n1Cc1cn(Cc2ccccc2)nn1` are 20 mm, 18 mm and “inactive”.
